Screens deposited in PubChem by Broad Institute.
The full list was thinned out, with hits kept by preference.
GASC1 inh: inhibitors of human demethylase GASC-1 KDM4C; Q9H3R0; GST-KDM4C 2-372, H3K9me3 peptide, LANCE TR-FRET; inhibition, % at 12.5 µM; hit rate 0.15% among 96,000; AID 720574;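 active = mean replicate inhibition above about 25%, with at least 55% of replicates also reaching it, limit read from the data, passing the limit was not always enough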
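Material: N-terminal GST-fused human GASC-1 (KDM4C) fragment, residues 2-372. Input: 10 nM enzyme. Incubation: enzyme reaction 30 min, then detection 60 min, both room temperature. Doses: one test concentration per compound. Read-out basis: inhibition from TR-FRET ratio decrease. Detection: LANCE TR-FRET, excitation 340 nm, emissions 618 and 671 nm.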
T cruzi growth-1: T. cruzi proliferation inhibition; AID 624255; inhibition, % at 8.34 µM; T. cruzi beta-gal in NIH3T3, GalScreen luminescence, 90 h; hit rate 5.9% among 77,000;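 active = mean inhibition above about 93%, with at least 55% of replicates each passing it, limit read from the data, passing the limit was not always enough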
IDH1 mut inh: inhibitors of human IDH1 R132H; O75874; IDH1 R132H reductase, diaphorase/resazurin fluorescence, 60 min; inhibition, % at 10 µM; hit rate 0.18% among 70,000; AID 624101; in the data active = inhibition above about 34%;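 also: 0% = DMSO and 100% = no enzyme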
Target sequence (O75874 whole entry R132H): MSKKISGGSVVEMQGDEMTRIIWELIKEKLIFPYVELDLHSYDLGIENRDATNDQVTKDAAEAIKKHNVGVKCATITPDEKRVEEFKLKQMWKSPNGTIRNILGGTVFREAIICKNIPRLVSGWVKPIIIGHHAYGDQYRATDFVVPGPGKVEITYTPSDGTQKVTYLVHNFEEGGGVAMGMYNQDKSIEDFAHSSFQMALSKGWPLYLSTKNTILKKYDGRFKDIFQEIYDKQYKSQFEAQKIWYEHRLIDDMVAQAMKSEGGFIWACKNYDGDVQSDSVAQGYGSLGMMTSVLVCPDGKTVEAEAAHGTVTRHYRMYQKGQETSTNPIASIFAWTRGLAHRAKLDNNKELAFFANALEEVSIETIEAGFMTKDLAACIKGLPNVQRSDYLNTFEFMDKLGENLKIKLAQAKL
T cruzi growth-2: Trypanosoma cruzi proliferation inhibition; shares compounds with T cruzi growth-1; T. cruzi beta-gal in NIH3T3, GalScreen luminescence, 90 h; inhibition, % at 8.35 µM; hit rate 72% among 5,600; AID 651739;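 active = mean replicate inhibition above about 95% and at least 55% of replicates individually reaching it, limit read from the data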
T cruzi growth-3: blocks T. cruzi growth in NIH3T3 host cells; shares compounds with T cruzi growth-1; inhibition, % at 2.09 µM; hit rate 21% among 5,600; T. cruzi beta-gal in NIH3T3, GalScreen luminescence, 90 h; AID 651740;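 active = mean inhibition above about 95%, with at least 55% of replicates also reaching it, limit read from the data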;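 also: plate controls were neutral control median for no effect and positive control median for full effect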
3T3 cytotox: NIH/3T3 (mouse) viability loss. shares compounds with T cruzi growth-1. NIH/3T3 viability, CellTiter-Glo ATP luminescence, 90 h. cytotoxicity (signal decrease), % at 8.35 µM. hit rate 14% among 5,600;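 active = mean signal decrease across replicates above about 35% based on untreated-well scatter, with enough replicates individually passing, limit read from the data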;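 also: 0% = median of neutral control wells and 100% = median of positive control wells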
NIH3T3 tox 2: kills mouse NIH/3T3 fibroblasts. shares compounds with T cruzi growth-1. NIH/3T3 viability, CellTiter-Glo ATP luminescence, 90 h. inhibition, % at 24.9 µM. hit rate 56% among 5,600. AID 651744;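 active = mean loss of cell viability signal at or above a set limit, and enough replicates individually reaching it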;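 also: 0% = median of neutral control wells and 100% = median of positive control wells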
Starred values were filed as active, the others as inactive; ? = inconclusive; · = no result given.

SMILES | GASC1 inh | T cruzi growth-1 | IDH1 mut inh | T cruzi growth-2 | T cruzi growth-3 | 3T3 cytotox | NIH3T3 tox 2
CCC(Sc1nnnn1C)C(=O)Nc1cccc([N+](=O)[O-])c1 (centres undefined) | · | · | 0.2 | · | · | · | ·
Cc1ccccc1-c1ccc([C@H]2[C@H](CO)N3C(=O)CN(C(=O)c4ccncc4)C[C@@H]23)cc1 | -1.0 | · | · | · | · | · | ·
C[C@@H]1CCCCO[C@@H](CN(C)S(=O)(=O)c2ccccc2)[C@@H](C)CN([C@H](C)CO)C(=O)c2cc(NC(=O)Nc3ccc(F)cc3)ccc2O1 | 0.6 | 86.8 | · | · | · | · | ·
CCCNC(=O)[C@@H]1[C@@H](CO)[C@@H]2Cn3c(ccc(-c4cccc(OC)c4)c3=O)[C@H]1N2CCC | -0.3 | 100.2* | · | 51.7 | 10.9 | 7.0 | 14.2
CCCC#Cc1ccc([C@H]2[C@@H](CO)N3CCCCN(Cc4cncnc4)C[C@@H]23)cc1 | 1.6 | 63.4 | · | · | · | · | ·
O=C(NCC[C@H]1CC[C@H](NS(=O)(=O)c2cccc(Cl)c2)[C@@H](CO)O1)c1cnccn1 | -2.0 | 143.8* | -0.2 | 21.1 | -28.5 | -16.2 | 18.2
CNC[C@@H]1OCCCC[C@H](C)Oc2ccc(NS(C)(=O)=O)cc2C(=O)N([C@@H](C)CO)C[C@H]1C | 2.1 | 32.5 | 0.8 | · | · | · | ·
CCCC#Cc1ccc([C@@H]2[C@H]3CN(CCC)CCCCN3[C@H]2CO)cc1 | 0.1 | 79.1 | · | · | · | · | ·
CCCC#Cc1ccc([C@H]2[C@@H](C#N)N(C(=O)C3CC3)[C@H]2CO)cc1 | 0.4 | ? | · | ? | ? | 5.7 | 41.2*
COc1ccc(N(C(=O)c2ccccc2)S(=O)(=O)c2cc(OC)ccc2OC)cc1 | · | · | -0.3 | · | · | · | ·
C[C@@H]1CCCCO[C@H](CN(C)S(=O)(=O)c2ccc(Cl)cc2)[C@@H](C)CN([C@H](C)CO)C(=O)c2cc(NC(=O)NC3CCCCC3)ccc2O1 | 0.4 | 26.6 | 3.7 | · | · | · | ·
COc1ccc(-n2nc3cc(C)c(NC(=O)COc4ccccc4)cc3n2)cc1 | · | · | -0.3 | · | · | · | ·
CCCC(=O)Nc1ccc2c(c1)C(=O)N(C)C[C@H](OC)[C@@H](C)CN(C(=O)CN(C)C)[C@H](C)CO2 | -0.1 | -15.8 | -0.2 | · | · | · | ·
COC(=O)CNC(=O)c1cn(-c2ccccc2)nc1-c1cc2ccccc2oc1=O | · | · | 0.2 | · | · | · | ·
COc1ccc(-c2ccc3c(c2)O[C@@H](CN(C)CC2CCOCC2)[C@H](C)CN([C@@H](C)CO)S3(=O)=O)cc1 | 15.3 | 93.2* | -0.3 | 100.3* | 100.9* | 51.3* | 66.8*
CC(C)(C)c1cc(C(F)(F)F)c(C#N)c(SCC(=O)Nc2sc3c(c2C#N)CCCC3)n1 | · | · | 0.2 | · | · | · | ·
CC(C)CC#Cc1ccc2c(c1)O[C@@H](CN(C)CC1CCOCC1)[C@@H](C)CN([C@@H](C)CO)S2(=O)=O | -0.4 | ? | -6.6 | 110.3* | ? | 25.5 | 105.1*
Cc1ccc(-c2nn(C)c(=O)c3ccccc23)cc1S(=O)(=O)N1CCN(CCO)CC1 | · | · | -0.2 | · | · | · | ·
COC(=O)c1ccc(-n2c(CCC(=O)O)ccc2-c2ccc(Br)cc2)cc1 | · | · | 0.5 | · | · | · | ·
O=C(COc1ccccc1[N+](=O)[O-])Nc1ccc(Br)cc1C(=O)O | · | · | 0.2 | · | · | · | ·
COCC#Cc1ccc([C@@H]2[C@@H](CO)N3CCCCN(Cc4cncnc4)C[C@H]23)cc1 | -0.4 | 102.8* | · | 29.3 | 18.5 | -13.3 | 64.7*
COc1ccc(S(=O)(=O)N(C)C[C@@H]2OCCCC[C@H](C)Oc3ccc(NC(=O)Nc4ccc(F)cc4)cc3C(=O)N([C@@H](C)CO)C[C@@H]2C)cc1 | -0.3 | 115.7* | · | 108.2* | 92.7 | -17.5 | -10.8
CS(=O)(=O)N(CC(N)=O)c1cc(Cl)c(Cl)cc1Cl | · | · | -0.6 | · | · | · | ·
